Measurements taken from ChEMBL document CHEMBL4387787, “Cucurbalsaminones A-C, Rearranged Triterpenoids with a 5/6/3/6/5-Fused Pentacyclic Carbon Skeleton from Momordica balsamina, as Multidrug Resistance Reversers” (J Nat Prod, 2019).

How the values were obtained:
[1] = target: T1, ATP-dependent translocase ABCB1 (Homo sapiens, UniProt P08183); test: Modulation of ABCB1 (unknown origin) expressed in mouse L5178Y-MDR cells assessed as multidrug resistance reversing activity by measuring fluorescence activity ratio at 0.2 uM by rhodamine-123 accumulation based flow cytometry (reference value: 1.1 No unit); assay type: cell-based
T1 sequence (P08183 whole entry): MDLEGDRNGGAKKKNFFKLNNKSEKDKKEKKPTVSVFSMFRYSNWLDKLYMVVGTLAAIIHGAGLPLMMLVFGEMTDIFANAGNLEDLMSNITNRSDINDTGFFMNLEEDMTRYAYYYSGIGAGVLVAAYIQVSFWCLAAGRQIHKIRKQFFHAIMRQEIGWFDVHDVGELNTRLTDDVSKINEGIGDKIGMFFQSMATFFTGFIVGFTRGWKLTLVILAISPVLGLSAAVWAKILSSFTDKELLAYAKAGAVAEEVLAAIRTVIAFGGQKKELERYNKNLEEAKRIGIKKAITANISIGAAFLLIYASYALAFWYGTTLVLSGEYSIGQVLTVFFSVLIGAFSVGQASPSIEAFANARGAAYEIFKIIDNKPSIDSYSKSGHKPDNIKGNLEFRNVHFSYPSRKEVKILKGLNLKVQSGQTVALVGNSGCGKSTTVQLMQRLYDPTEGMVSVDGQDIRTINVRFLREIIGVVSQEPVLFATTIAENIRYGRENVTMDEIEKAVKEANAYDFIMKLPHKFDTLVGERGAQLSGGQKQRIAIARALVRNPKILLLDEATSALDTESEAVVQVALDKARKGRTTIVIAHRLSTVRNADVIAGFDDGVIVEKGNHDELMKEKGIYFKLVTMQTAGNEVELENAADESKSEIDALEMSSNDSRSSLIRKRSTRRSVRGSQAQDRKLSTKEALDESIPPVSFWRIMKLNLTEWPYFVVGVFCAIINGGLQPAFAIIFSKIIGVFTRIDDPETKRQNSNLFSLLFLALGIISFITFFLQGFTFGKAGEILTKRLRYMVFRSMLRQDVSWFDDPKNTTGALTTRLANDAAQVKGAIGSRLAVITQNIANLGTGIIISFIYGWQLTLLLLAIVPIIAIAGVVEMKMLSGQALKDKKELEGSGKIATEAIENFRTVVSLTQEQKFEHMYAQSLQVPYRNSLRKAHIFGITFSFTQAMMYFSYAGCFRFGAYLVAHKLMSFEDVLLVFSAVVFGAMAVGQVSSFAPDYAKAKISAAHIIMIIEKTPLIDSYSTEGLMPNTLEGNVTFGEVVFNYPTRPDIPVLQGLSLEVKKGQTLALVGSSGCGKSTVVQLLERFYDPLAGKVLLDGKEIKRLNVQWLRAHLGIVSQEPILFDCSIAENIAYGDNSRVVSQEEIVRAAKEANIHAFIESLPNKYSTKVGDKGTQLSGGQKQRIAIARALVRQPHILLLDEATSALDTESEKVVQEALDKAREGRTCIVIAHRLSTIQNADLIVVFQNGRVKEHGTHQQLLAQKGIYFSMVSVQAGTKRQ

[2] = target: T1, ATP-dependent translocase ABCB1; test: Modulation of ABCB1 (unknown origin) expressed in mouse L5178Y-MDR cells assessed as multidrug resistance reversing activity by measuring fluorescence activity ratio at 2 uM by rhodamine-123 accumulation based flow cytometry (reference value: 1.1 No unit); assay type: cell-based
[3] = target: T1, ATP-dependent translocase ABCB1; test: Modulation of ABCB1 (unknown origin) expressed in mouse L5178Y-MDR cells assessed as multidrug resistance reversing activity by measuring fluorescence activity ratio at 20 uM by rhodamine-123 accumulation based flow cytometry (reference value: 1.1 No unit); assay type: cell-based
[4] = Antiproliferative activity against mouse L5178Y cells by MTT assay; assay type: cell-based; conditions: read-out: ID50 (the source's name)
Method in brief: (§1)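 MTT assay on parental L5178 mouse T-lymphoma cells and a subline transfected with pHa MDR1/A retrovirus (human ABCB1) and selected with colchicine. Cells were exposed to increasing concentrations from 0.26 to 133 μM. Other handling followed earlier reports.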

[5] = Antiproliferative activity against mouse L5178Y cells transfected with ABCB1 by MTT assay; assay type: ADME, cell-based; conditions: read-out: ID50 (the source's name); method in brief: as §1

Ratio [1] | Ratio [2] | Ratio [3] | Compound | GI50 [4] [µM] | GI50 [5] [µM]
3.1 | 62.2 | 117.7 | C=C(C)/C=C/C[C@@H](C)[C@H]1CC[C@@]2(C)[C@@H]3C(=O)[C@@H]4C(C)(C)[C@@]45C(=O)CC[C@H]5[C@]3(C)CC[C@]12C | 20.7 | 37.6
1.4 | 14.2 | 87.5 | CC(=O)C[C@@H](C)[C@H]1CC[C@@]2(C)[C@@H]3C(=O)[C@@H]4C(C)(C)[C@@]45C(=O)CC[C@H]5[C@]3(C)CC[C@]12C | 72.2 | 68.3
5.9 | 76.7 | 105.5 | CC(C)=CC(=O)C[C@@H](C)[C@H]1CC[C@@]2(C)[C@@H]3C(=O)[C@@H]4C(C)(C)[C@@]45C(=O)CC[C@H]5[C@]3(C)CC[C@]12C | > 100 | > 100
